ChEMBL document CHEMBL1132970, “Synthesis of N-substituted 4-(4-hydroxyphenyl)piperidines, 4-(4-hydroxybenzyl)piperidines, and (+/-)-3-(4-hydroxyphenyl)pyrrolidines: selective antagonists at the 1A/2B NMDA receptor subtype” (J Med Chem, 2000)

Assays:
[1] = biological target: Glutamate NMDA receptor; Grin1/Grin2b (Rattus norvegicus, UniProt P35439+Q00960); assay: Inhibitory activity against Xenopus oocytes expressing rat N-Methyl-D-aspartate (NR1A/2B) Receptor subtype.; assay type: cell-based, Oocyte
Glutamate NMDA receptor; Grin1/Grin2b, sequence (Q00960 whole entry, other chains not shown): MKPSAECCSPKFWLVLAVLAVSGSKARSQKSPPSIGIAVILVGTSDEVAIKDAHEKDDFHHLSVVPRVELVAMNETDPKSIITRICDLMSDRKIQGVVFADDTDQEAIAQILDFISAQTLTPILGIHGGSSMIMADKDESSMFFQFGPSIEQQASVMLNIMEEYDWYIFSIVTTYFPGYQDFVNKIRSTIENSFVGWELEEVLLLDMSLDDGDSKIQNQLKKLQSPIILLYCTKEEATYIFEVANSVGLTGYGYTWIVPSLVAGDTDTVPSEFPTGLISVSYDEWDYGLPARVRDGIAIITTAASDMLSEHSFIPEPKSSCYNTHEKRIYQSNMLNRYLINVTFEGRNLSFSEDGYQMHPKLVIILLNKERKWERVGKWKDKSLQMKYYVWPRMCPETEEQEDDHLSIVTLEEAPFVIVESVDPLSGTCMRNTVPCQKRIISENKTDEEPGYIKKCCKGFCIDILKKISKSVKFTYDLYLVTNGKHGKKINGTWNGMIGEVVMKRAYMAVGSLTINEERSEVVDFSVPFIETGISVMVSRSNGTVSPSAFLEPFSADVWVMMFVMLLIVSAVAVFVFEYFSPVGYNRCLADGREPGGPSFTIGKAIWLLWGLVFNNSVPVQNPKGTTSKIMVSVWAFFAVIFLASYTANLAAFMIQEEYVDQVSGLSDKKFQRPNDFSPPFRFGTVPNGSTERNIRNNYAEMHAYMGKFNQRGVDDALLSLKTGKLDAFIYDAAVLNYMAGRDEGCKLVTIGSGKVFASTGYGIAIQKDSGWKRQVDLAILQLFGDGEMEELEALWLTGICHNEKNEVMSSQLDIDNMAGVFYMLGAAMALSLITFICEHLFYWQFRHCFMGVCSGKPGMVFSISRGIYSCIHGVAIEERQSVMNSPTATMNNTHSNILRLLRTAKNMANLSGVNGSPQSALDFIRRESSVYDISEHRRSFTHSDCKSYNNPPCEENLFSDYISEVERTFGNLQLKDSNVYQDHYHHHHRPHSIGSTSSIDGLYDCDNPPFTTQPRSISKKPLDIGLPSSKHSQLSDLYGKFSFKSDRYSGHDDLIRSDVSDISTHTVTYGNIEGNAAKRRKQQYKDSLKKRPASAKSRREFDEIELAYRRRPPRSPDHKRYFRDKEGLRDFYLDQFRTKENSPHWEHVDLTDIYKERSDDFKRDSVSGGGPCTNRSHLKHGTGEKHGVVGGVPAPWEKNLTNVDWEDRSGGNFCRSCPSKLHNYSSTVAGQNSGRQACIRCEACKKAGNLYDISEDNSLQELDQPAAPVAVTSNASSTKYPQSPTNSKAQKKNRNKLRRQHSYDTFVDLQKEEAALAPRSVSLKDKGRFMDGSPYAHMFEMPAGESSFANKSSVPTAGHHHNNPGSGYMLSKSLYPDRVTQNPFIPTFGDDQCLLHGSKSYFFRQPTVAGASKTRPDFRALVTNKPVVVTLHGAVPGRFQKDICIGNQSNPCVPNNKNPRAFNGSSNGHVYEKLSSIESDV
Method in brief: (§1)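 Electrophysiology on oocytes expressing each NMDA subunit combination. IC50 from curve fitting of concentration-inhibition data pooled from 1-7 separate experiments.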

[2] = biological target: D(2) dopamine receptor (Rattus norvegicus, UniProt P61169); assay: Inhibition of [3H]-raclopride binding at Dopamine receptor D2 in rat brain membranes.; assay type: cell membranes
D(2) dopamine receptor, sequence (P61169 whole entry): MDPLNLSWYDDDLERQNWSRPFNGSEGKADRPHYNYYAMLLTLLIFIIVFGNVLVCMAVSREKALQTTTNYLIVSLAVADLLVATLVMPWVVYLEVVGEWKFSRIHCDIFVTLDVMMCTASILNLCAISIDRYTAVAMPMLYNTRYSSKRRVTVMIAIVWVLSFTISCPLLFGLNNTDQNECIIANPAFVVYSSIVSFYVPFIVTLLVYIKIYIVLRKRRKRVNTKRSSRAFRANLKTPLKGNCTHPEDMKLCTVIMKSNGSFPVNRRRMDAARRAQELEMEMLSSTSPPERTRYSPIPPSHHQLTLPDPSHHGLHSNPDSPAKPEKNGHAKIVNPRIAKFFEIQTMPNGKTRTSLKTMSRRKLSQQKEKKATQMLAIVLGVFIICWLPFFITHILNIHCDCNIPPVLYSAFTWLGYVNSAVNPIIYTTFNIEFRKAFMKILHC
Method in brief: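 Rat striatal membranes, washed in 50 mM Tris-HCl pH 7.4, assayed in 120 mM NaCl/5 mM KCl/50 mM Tris-HCl pH 7.4. 200 µg membrane protein with 3 nM [3H]raclopride; nonspecific binding with 300 µM sulpiride. Nine concentrations in duplicate; IC50 by sigmoidal curve fit.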

[3] = species: Mus musculus; assay: Effective dose for protection against MES seizures in mice; assay type: functional
Method in brief: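 Male Swiss Webster mice (23-27 g, food and water ad libitum), compound given iv as 5 mg/mL solution in 0.2 M Tris. Seizure protection tested 2 min after dosing; corneal electroshock, rectangular pulses 50 mA, 60-75 Hz, 0.8 ms width, 0.2 s train. Seizure scored as tonic hind-limb extension. ED50 with 95% confidence limits; at least 24 animals per compound.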

[4] = biological target: Glutamate NMDA receptor; Grin1/Grin2a (Rattus norvegicus, UniProt P35439+Q00959); assay: Inhibitory activity against Xenopus oocytes expressing rat N-Methyl-D-aspartate (NR1A/2A) Receptor subtype.; assay type: cell-based, Oocyte; method in brief: as §1
Glutamate NMDA receptor; Grin1/Grin2a, sequence (Q00959 whole entry, other chains not shown): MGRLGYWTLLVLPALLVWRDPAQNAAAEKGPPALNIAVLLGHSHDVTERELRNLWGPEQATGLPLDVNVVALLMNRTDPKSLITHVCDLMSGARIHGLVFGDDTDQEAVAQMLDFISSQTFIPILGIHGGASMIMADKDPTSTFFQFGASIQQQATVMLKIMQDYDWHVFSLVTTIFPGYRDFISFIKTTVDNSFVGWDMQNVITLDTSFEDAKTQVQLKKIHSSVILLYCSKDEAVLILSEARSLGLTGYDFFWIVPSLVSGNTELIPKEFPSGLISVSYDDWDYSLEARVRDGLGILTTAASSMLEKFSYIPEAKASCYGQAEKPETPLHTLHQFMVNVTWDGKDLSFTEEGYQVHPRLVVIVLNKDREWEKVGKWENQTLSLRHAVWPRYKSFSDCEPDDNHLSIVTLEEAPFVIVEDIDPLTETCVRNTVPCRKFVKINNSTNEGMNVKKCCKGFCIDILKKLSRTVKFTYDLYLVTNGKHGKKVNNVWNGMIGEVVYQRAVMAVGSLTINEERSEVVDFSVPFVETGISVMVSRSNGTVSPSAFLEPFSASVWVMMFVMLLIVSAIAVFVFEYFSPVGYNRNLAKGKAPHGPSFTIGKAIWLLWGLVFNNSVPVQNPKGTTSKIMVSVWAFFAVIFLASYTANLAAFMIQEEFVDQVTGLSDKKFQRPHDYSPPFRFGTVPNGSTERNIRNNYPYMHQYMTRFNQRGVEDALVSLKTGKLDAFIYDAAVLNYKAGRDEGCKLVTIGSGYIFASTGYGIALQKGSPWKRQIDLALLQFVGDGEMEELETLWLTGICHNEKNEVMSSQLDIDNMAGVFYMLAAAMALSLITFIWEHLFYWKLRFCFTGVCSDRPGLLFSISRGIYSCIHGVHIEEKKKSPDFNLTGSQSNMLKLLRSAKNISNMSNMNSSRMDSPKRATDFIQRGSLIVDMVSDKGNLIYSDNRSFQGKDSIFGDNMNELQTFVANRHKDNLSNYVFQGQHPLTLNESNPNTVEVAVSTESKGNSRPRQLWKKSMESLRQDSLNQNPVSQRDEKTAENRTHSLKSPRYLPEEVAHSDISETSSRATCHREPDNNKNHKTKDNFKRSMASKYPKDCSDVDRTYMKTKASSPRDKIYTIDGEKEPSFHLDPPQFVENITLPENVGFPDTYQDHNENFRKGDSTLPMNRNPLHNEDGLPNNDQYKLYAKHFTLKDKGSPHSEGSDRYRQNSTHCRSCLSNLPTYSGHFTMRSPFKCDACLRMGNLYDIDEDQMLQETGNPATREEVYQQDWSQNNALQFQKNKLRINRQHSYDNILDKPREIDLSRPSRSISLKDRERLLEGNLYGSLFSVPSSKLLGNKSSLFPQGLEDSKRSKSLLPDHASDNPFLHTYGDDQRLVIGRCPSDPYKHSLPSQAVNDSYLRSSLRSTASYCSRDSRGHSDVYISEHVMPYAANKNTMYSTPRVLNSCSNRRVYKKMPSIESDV

[5] = biological target: Glutamate NMDA receptor; Grin1/Grin2c (Rattus norvegicus, UniProt P35439+Q00961); assay: Inhibitory activity against Xenopus oocytes expressing rat N-Methyl-D-aspartate (NR1A/2C) Receptor subtype.; assay type: cell-based, Oocyte; method in brief: as §1
Glutamate NMDA receptor; Grin1/Grin2c, sequence (Q00961 whole entry, other chains not shown): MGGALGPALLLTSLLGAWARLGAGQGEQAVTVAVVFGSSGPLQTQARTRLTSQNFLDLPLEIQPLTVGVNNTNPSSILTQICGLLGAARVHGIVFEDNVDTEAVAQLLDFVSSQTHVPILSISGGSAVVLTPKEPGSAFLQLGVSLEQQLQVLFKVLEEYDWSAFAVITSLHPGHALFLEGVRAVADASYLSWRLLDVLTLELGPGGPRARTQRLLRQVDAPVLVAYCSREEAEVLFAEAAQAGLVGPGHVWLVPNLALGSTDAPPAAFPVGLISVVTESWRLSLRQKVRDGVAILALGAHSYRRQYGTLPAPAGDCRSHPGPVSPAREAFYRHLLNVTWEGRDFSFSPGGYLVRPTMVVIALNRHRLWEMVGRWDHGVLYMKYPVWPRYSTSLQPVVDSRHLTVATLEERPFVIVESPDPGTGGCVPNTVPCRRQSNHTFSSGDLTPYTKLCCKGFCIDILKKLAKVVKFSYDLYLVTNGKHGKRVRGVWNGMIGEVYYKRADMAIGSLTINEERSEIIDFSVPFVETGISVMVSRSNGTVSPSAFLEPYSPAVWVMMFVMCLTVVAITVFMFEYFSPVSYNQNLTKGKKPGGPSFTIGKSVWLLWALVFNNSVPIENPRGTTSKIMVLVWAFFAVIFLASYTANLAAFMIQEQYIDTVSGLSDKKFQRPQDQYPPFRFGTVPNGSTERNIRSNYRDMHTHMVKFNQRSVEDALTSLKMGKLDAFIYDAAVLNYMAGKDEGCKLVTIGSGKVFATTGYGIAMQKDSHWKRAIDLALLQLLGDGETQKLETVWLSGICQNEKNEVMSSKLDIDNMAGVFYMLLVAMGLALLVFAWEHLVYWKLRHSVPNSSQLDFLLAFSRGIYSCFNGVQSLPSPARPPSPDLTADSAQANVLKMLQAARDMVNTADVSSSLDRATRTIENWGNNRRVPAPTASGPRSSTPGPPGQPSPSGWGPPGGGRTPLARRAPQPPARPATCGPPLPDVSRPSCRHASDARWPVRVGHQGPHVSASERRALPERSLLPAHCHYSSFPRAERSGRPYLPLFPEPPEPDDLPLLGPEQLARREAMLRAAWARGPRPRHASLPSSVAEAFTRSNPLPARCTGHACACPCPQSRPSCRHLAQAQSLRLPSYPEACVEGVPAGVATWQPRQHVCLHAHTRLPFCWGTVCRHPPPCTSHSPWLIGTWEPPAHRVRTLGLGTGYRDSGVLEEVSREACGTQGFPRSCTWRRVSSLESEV

[6] = biological target: T1, Adrenergic receptor alpha-1 (Rattus norvegicus, UniProt P15823+P23944+P43140); assay: Inhibition of [3H]prazosin binding at alpha-1 adrenergic receptor in rat brain cortical membranes.; assay type: cell membranes, Membrane
T1 sequence (P15823 whole entry): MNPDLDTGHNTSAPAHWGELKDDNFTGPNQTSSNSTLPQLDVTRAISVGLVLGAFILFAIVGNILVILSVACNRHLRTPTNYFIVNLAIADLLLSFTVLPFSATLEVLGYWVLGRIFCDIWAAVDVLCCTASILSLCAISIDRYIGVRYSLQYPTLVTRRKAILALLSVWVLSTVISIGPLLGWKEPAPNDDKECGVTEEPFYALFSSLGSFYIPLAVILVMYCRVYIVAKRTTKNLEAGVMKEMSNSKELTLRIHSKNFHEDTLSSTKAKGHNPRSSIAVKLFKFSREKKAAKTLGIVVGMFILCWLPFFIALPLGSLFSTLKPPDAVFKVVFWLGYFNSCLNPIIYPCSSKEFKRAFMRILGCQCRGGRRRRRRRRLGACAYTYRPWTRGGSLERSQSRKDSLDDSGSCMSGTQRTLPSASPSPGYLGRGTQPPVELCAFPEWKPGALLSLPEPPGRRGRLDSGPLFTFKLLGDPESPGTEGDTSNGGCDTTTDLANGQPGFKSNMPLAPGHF
T1 sequence (P23944 whole entry): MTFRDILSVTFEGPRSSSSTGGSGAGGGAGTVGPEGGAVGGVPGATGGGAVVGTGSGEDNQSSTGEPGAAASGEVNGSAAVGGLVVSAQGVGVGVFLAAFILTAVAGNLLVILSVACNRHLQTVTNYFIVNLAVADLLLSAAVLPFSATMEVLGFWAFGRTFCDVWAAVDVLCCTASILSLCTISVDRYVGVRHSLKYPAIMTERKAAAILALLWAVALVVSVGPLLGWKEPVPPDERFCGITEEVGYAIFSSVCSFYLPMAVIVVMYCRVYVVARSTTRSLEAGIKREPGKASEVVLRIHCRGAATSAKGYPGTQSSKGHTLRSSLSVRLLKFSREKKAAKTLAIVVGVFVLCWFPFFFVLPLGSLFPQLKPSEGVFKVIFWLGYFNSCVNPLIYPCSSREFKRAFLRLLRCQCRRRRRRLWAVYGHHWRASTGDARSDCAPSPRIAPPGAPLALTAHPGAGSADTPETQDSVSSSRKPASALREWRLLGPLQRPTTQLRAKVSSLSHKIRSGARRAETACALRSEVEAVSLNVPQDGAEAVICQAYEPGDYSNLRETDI
T1 sequence (P43140 whole entry): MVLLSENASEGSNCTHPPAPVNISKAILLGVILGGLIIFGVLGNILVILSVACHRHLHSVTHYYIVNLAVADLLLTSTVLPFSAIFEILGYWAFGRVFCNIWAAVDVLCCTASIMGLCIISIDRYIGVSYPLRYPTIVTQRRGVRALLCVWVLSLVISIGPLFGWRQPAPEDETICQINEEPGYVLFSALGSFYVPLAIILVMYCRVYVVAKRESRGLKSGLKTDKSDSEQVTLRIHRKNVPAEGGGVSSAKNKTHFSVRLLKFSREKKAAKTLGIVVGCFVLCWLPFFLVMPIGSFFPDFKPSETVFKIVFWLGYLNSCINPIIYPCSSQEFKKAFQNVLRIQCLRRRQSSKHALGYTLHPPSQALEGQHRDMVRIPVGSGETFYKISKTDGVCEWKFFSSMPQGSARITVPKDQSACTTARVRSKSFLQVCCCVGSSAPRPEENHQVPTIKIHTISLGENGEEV
Method in brief: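 Membranes from Sprague-Dawley rat cortex, sucrose/Tris homogenate washed three times. Assayed in 140 mM NaCl/5 mM MgCl2/50 mM Tris-HCl pH 7.4. 200 µg protein incubated with 0.8 nM [3H]prazosin; 10 µM phentolamine defined nonspecific binding. Nine concentrations in duplicate; IC50 from sigmoidal fit.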

SMILES | IC50 [1] [µM] | IC50 [2] [µM] | IC50 [4] [µM] | IC50 [5] [µM] | IC50 [6] [µM] | ED50 [3] [mg/kg]
COc1ccc(C2CCN(CCCCc3ccccc3)CC2)cc1.Cl | > 100 | 0.41 | > 100 | > 100 | 1.7 | 0.56
Oc1ccc(C2CCN(CC(O)CCc3ccccc3)CC2)cc1 (stereo not drawn) | 0.019 | 5.9 | > 100 | > 100 | 1.4 | 0.46
Oc1ccc(C2(O)CCN(CCCCc3ccccc3)CC2)cc1 | 0.012 | 22 | 62 | > 100 | 2.2 | 2.3
Oc1ccc(C2=CCN(CCCCc3ccccc3)CC2)cc1 | 0.011 | – | > 100 | > 100 | – | –
Oc1ccc(C2CCN(CCCCc3ccccc3)C2)cc1 (stereo not drawn) | 0.13 | – | 52 | > 100 | – | –
c1ccc(CCCCN2CCC(c3ccccc3)CC2)cc1 | 2.2 | – | > 100 | > 100 | – | –
Oc1ccc(C2CCN(CCCCCc3ccccc3)C2)cc1 (stereo not drawn) | 0.017 | – | 41 | > 100 | – | –
CCCCN1CCC(c2ccc(O)cc2)CC1 | 61 | – | > 100 | > 100 | – | –
Br.Oc1ccc(C2CCN(CCCCc3ccccc3)CC2)cc1 | 0.022 | 1.2 | > 100 | > 100 | 0.54 | 0.23
Oc1ccc(C2(O)CCN(CC(O)CCc3ccccc3)CC2)cc1 (stereo not drawn) | 0.026 | 105 | – | > 100 | 14 | 5.7
Oc1ccc(C2CCN(CCCCCc3ccccc3)CC2)cc1 | 0.075 | – | > 100 | > 100 | – | –

Further lines, with some results ahead:

IC50 [1] [µM] | IC50 [2] [µM] | IC50 [4] [µM] | IC50 [5] [µM] | IC50 [6] [µM] | SMILES | ED50 [3] [mg/kg]
0.8 | – | > 100 | > 100 | – | Oc1ccc(CC2CCN(CCC#Cc3ccccc3)CC2)cc1 | –
0.071 | – | > 100 | > 100 | – | Oc1ccc(CC2CCN(CCCCc3ccccc3)CC2)cc1 | –
0.23 | – | 43 | > 100 | – | Oc1ccc(CCCCN2CCC(c3ccccc3)CC2)cc1 | –
0.18 | – | > 100 | > 100 | – | Oc1ccc(CC2CCN(CC#Cc3ccccc3)CC2)cc1 | –
0.019 | – | 59 | > 100 | – | Oc1ccc(C2CCN(CCOCc3ccccc3)CC2)cc1 | –
0.074 | – | 51 | > 100 | – | Oc1ccc(C2CCN(CCCc3ccccc3)CC2)cc1 | –
0.059 | – | > 100 | > 100 | – | Oc1ccc(CC2CCN(CCCc3ccccc3)CC2)cc1 | –
